Laboratory results published in ChEMBL document CHEMBL3098105, “7,7'-Diazaindirubin--a small molecule inhibitor of casein kinase 2 in vitro and in cells” (Bioorg Med Chem, 2014).
Calls of active or inactive are those of the source. No cut-off for these calls is given here.

Legend:
[1] = biological target: Glycogen synthase kinase-3 beta (Homo sapiens) (UniProt P49841); test: Inhibition of GSK3-beta (unknown origin) assessed as residual activity at 1 uM relative to control
[2] = system: T47D; test: Antiproliferative activity against human T47D cells after 3 days by sulforhodamine B assay; format: functional; details: 72 h
[3] = system: BT-549; test: Antiproliferative activity against human BT549 cells after 3 days by sulforhodamine B assay; format: functional; details: BT-549, 72 h
Method in brief: (§1)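 Tested in the NCI 60 cell line panel. GI50 is the concentration giving 50% inhibition of cell growth, and values are the mean of two series of tests.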

[4] = system: CAKI-1; test: Antiproliferative activity against human CAKI-1 cells after 3 days by sulforhodamine B assay; format: functional; details: CAKI-1, 72 h; method in brief: as §1
[5] = system: UACC-62; test: Antiproliferative activity against human UACC62 cells after 3 days by sulforhodamine B assay; format: functional; details: UACC-62, 72 h
[6] = system: U-251; test: Antiproliferative activity against human U251 cells after 3 days by sulforhodamine B assay; format: functional; details: U-251, 72 h
[7] = system: HCT-116; test: Antiproliferative activity against human HCT116 cells after 3 days by sulforhodamine B assay; format: functional; details: HCT-116, 72 h; method in brief: as §1
[8] = biological target: Angiopoietin-1 receptor (Homo sapiens) (UniProt Q02763); test: Inhibition of human Tie2 assessed as residual activity at 1 uM relative to control
[9] = biological target: Tyrosine-protein kinase SYK (Homo sapiens) (UniProt P43405); test: Inhibition of human Syk assessed as residual activity at 1 uM relative to control
[10] = biological target: Proto-oncogene tyrosine-protein kinase ROS (Homo sapiens) (UniProt P08922); test: Inhibition of human Ros assessed as residual activity at 1 uM relative to control
[11] = biological target: Rho-associated protein kinase 1 (Homo sapiens) (UniProt Q13464); test: Inhibition of human ROCK-1 assessed as residual activity at 1 uM relative to control
[12] = biological target: cAMP-dependent protein kinase catalytic subunit PRKX (Homo sapiens) (UniProt P51817); test: Inhibition of human PrKX assessed as residual activity at 1 uM relative to control
[13] = biological target: MAP kinase-activated protein kinase 5 (Homo sapiens) (UniProt Q8IW41); test: Inhibition of human PRAK assessed as residual activity at 1 uM relative to control
[14] = system: MCF7; test: Induction of late stage apoptosis in CK2-deficient human MCF7 cells at 0.25 to 4 uM after 24 hrs using propidium iodide/annexin V staining by FACS analysis; format: functional, cell-based
Method in brief: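 MCF7 cells were then treated for 24 h, stained with FITC-annexin V in HEPES pH 7.4 binding buffer with 1.8 mM CaCl2 (15 min, dark, room temperature), then with PI (10 min), and analysed by FACS.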

[15] = biological target: Casein kinase II (Homo sapiens) (UniProt P67870+P68400+P19784); test: Inhibition of CK2 in human MCF7 cells assessed as time of delay for GSK3beta phosphorylation at Ser9 at 1 uM by Western blot analysis; format: cell-based
Method in brief: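 MCF7 cells were grown at 37 °C and 5% CO2 in DMEM with 10% heat-inactivated FBS and penicillin/streptomycin. Cells were exposed to 1 µM for the indicated times, with DMSO as the untreated control. Extracts were made in urea lysis buffer, and 20–40 µg protein was run on 10% SDS–PAGE. Blots were probed with primary antibodies (1:1000, overnight, 4 °C) and read by ECL, with β-actin as loading control.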

[16] = biological target: Phosphorylase b kinase gamma catalytic chain, liver/testis isoform (Homo sapiens) (UniProt P15735); test: Inhibition of human PhKgamma2 assessed as residual activity at 1 uM relative to control
[17] = biological target: Mitogen-activated protein kinase 9 (Homo sapiens) (UniProt P45984); test: Inhibition of human JNK2alpha2 assessed as residual activity at 1 uM relative to control
[18] = biological target: G protein-coupled receptor kinase 6 (Homo sapiens) (UniProt P43250); test: Inhibition of human GRK6 assessed as residual activity at 1 uM relative to control
[19] = biological target: Vascular endothelial growth factor receptor 1 (Homo sapiens) (UniProt P17948); test: Inhibition of human Flt1 assessed as residual activity at 1 uM relative to control
[20] = biological target: Focal adhesion kinase 1 (Homo sapiens) (UniProt Q05397); test: Inhibition of human FAK assessed as residual activity at 1 uM relative to control
[21] = biological target: Myotonin-protein kinase (Homo sapiens) (UniProt Q09013); test: Inhibition of human DMPK assessed as residual activity at 1 uM relative to control
[22] = biological target: Proto-oncogene tyrosine-protein kinase Src (Homo sapiens) (UniProt P12931); test: Inhibition of human cSRC assessed as residual activity at 1 uM relative to control
[23] = biological target: Mast/stem cell growth factor receptor Kit (Homo sapiens) (UniProt P10721); test: Inhibition of human cKit assessed as residual activity at 1 uM relative to control
[24] = biological target: Cyclin-dependent kinase 2/cyclin E1 (Homo sapiens) (UniProt P24864+P24941); test: Inhibition of human CDK2/cyclinE assessed as residual activity at 1 uM relative to control; format: protein-complex assay
[25] = biological target: Calcium/calmodulin-dependent protein kinase type 1 (Homo sapiens) (UniProt Q14012); test: Inhibition of human CaMK1 assessed as residual activity at 1 uM relative to control
[26] = biological target: Tyrosine-protein kinase BTK (Homo sapiens) (UniProt Q06187); test: Inhibition of human BTK assessed as residual activity at 1 uM relative to control
[27] = biological target: T1, Aurora kinase A (Homo sapiens) (UniProt O14965); test: Inhibition of human Aurora-A assessed as residual activity at 1 uM relative to control
T1 sequence (whole entry): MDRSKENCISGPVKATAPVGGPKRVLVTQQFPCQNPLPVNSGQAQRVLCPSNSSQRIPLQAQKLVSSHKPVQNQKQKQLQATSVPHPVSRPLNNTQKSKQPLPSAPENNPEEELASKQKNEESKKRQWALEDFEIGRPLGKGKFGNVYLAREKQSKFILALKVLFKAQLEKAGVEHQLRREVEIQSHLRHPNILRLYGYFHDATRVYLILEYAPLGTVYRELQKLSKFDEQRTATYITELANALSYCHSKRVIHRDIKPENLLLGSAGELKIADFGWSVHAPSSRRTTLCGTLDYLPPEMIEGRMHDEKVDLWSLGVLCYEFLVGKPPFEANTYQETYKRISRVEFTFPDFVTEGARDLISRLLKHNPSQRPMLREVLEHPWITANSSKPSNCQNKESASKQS

[28] = biological target: Activated CDC42 kinase 1 (Homo sapiens) (UniProt Q07912); test: Inhibition of human ACK1 assessed as residual activity at 1 uM relative to control
[29] = biological target: Platelet-derived growth factor receptor alpha (Homo sapiens) (UniProt P16234); test: Inhibition of PDGFR-alpha (unknown origin) assessed as residual activity at 10 uM relative to control
[30] = biological target: Tyrosine-protein kinase Fgr (Homo sapiens) (UniProt P09769); test: Inhibition of FGR (unknown origin) assessed as residual activity at 10 uM relative to control

Proto-oncogene tyrosine-protein kinase Src (Homo sapiens), sequence (P12931 2-536 limits assumed): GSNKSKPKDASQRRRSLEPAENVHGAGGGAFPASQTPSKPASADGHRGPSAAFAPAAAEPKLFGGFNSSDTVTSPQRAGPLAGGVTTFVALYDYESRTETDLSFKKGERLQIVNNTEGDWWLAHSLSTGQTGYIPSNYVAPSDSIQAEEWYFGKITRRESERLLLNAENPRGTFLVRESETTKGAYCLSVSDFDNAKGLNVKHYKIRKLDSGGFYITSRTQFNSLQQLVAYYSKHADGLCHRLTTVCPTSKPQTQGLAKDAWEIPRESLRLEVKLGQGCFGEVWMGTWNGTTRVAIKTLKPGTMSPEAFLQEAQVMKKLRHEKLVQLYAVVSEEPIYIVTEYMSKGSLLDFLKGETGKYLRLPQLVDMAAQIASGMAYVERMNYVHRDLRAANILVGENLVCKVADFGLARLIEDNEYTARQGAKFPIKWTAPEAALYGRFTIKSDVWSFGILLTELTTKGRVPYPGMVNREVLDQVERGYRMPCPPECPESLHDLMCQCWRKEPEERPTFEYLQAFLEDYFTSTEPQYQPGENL
Proto-oncogene tyrosine-protein kinase ROS (Homo sapiens), sequence (P08922 whole entry): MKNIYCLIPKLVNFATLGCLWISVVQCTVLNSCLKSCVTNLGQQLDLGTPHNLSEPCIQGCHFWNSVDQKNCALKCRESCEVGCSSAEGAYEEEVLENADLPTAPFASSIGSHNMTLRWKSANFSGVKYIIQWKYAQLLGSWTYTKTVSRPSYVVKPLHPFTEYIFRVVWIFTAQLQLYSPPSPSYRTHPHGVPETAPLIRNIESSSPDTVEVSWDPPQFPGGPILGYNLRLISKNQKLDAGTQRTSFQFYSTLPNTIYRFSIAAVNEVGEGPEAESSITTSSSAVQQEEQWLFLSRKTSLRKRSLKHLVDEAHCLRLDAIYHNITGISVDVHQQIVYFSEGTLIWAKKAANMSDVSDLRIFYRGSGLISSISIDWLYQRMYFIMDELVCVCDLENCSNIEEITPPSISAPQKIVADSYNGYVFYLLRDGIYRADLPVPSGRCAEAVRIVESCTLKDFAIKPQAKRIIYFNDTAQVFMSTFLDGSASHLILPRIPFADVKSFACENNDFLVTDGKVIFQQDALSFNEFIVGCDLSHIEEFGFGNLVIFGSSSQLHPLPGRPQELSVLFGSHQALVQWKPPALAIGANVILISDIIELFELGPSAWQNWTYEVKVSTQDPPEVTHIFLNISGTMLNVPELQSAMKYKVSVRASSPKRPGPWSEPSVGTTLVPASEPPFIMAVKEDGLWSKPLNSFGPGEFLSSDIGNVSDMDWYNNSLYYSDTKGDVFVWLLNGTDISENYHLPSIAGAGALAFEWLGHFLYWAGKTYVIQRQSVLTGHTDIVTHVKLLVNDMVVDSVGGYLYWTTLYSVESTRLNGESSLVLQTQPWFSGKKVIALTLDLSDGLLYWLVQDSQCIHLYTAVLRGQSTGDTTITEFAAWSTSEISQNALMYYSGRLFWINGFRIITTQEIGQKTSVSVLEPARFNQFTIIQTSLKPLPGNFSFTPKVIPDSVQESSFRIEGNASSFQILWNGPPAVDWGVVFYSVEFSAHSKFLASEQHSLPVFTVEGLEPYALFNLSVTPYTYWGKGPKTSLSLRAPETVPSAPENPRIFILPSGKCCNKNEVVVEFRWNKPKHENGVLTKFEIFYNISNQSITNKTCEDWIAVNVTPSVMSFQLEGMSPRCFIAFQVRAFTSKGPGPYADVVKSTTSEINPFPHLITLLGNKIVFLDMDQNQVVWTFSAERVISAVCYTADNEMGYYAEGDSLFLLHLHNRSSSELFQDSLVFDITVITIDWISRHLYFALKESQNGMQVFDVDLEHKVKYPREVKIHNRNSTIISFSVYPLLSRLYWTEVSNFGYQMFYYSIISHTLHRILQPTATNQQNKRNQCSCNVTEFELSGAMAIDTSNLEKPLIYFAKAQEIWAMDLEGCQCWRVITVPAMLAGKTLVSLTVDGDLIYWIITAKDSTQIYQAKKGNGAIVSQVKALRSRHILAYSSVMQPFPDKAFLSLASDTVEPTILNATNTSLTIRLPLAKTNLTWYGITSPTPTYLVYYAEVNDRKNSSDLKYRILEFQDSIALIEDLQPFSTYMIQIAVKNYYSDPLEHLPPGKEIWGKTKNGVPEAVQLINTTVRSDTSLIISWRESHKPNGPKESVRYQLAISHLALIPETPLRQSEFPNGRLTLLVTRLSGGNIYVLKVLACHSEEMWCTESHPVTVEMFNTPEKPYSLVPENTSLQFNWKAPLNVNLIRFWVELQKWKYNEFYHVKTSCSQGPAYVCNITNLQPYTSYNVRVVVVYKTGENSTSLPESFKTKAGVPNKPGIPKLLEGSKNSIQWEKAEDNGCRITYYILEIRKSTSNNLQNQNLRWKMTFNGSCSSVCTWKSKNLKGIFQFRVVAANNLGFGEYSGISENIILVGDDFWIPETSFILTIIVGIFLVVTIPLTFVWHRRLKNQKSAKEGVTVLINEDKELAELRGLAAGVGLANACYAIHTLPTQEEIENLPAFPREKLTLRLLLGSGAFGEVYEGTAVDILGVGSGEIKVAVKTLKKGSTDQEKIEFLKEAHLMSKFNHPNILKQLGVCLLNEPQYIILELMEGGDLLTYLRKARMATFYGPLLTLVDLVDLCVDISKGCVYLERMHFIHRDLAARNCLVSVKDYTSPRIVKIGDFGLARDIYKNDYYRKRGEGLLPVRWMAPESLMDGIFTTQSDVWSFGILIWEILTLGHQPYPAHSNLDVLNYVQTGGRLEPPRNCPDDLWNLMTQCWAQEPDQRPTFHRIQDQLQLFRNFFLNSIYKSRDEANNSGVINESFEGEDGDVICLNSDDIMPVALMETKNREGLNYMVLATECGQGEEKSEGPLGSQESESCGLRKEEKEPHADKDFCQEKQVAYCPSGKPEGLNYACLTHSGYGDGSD
Glycogen synthase kinase-3 beta (Homo sapiens), sequence (P49841 whole entry, looked up): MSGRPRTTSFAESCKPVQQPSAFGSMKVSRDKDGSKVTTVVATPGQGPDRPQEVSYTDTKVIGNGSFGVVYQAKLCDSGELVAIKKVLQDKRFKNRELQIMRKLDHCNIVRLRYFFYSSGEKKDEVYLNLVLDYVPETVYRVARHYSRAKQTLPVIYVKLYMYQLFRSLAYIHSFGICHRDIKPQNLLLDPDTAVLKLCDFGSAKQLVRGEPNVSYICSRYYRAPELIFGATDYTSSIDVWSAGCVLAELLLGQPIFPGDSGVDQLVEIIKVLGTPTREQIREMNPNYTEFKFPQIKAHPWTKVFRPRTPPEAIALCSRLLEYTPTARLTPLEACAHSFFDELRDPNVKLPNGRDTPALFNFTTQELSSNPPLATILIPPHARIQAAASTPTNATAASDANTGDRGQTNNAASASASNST
MAP kinase-activated protein kinase 5 (Homo sapiens), sequence (Q8IW41 whole entry): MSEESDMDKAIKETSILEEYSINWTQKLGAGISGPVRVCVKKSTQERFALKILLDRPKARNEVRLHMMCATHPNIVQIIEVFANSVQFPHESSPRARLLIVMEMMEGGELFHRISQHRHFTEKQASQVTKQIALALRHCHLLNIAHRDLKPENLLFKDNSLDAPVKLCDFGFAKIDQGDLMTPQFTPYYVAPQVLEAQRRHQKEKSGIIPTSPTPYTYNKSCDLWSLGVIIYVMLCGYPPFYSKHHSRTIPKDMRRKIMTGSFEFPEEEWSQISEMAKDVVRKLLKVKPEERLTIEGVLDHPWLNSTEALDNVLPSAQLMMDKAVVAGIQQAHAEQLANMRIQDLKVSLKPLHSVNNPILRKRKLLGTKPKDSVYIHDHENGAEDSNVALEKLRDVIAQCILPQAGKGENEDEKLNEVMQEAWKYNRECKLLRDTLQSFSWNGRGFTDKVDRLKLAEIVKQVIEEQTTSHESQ
Focal adhesion kinase 1 (Homo sapiens), sequence (Q05397 2-1052 limits assumed): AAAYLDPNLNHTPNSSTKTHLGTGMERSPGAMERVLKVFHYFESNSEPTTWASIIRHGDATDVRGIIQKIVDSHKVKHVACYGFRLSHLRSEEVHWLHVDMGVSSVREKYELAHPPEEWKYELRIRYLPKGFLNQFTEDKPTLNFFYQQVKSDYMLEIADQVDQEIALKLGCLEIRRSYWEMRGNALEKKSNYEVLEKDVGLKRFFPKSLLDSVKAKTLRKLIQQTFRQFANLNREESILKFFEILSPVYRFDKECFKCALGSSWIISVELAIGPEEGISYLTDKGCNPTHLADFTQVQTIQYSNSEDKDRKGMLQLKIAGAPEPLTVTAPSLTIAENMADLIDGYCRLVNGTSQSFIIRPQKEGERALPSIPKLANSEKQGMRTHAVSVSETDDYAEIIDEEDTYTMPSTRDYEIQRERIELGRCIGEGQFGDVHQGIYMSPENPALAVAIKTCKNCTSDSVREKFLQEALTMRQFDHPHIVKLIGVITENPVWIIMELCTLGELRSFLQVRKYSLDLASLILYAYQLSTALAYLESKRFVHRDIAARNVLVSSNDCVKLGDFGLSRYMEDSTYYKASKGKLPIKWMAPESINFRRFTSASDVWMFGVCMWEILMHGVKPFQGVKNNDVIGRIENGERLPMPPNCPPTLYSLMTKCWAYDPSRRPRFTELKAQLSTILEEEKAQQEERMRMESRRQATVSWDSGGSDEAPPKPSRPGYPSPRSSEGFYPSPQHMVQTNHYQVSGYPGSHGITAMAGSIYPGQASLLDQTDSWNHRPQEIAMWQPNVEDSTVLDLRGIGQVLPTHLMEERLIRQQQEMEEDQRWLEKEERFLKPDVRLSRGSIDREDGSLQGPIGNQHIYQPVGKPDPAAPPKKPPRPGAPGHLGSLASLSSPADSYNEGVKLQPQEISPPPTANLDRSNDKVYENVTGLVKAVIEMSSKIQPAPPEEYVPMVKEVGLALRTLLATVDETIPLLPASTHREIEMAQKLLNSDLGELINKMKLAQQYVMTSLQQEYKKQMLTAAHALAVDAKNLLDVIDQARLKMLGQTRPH

Activity [1]: 92%
GI50 [2]: 1770 nM
GI50 [3]: 1600 nM
GI50 [6]: 1100 nM
GI50 [7]: 1010 nM
Activity [8]: 117%
Activity [9]: 91%
Activity [10]: 102%
Activity [11]: 80%
Activity [12]: 103%
Activity [13]: 105%
TIME [15]: 0.5 h
Activity [16]: 104%
Activity [17]: 101%
Activity [18]: 94%
Activity [19]: 96%
Activity [20]: 110%
Activity [21]: 95%
Activity [22]: 63%
Activity [23]: 83%
Activity [24]: 79%
Activity [25]: 120%
Activity [26]: 140%
Activity [27]: 60%
Activity [28]: 97%
Activity [29]: 88%
Activity [30]: 93%
Compound: O=C1Nc2ncccc2/C1=C1/Nc2ncccc2C1=O
GI50 [4]: 1020 nM
GI50 [5]: 432 nM
Activity [14]: inactive
